Calls of active or inactive are those of the source. The rule behind the calls is not given here.
Assays:
[1] = (§1) Displacement of [I125]angiotensin2 from AT1 receptor in Sprague-Dawley rat VSMC after 2.5 hrs by gamma spectrophotometry
Procedure, shortened: (§2)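 Smooth muscle cells from rat aorta were isolated by collagenase digestion (1 h, 37 °C) and grown in DMEM with 15% FBS. Quiescent, confluent monolayers were incubated in PBS with 0.1 nM 125I-Ang II and compound at final 1×10^-12 to 1×10^-6 M for 2.5 h at 4 °C. Nonspecific binding was defined with 1×10^-6 M competitor. Cells were washed three times, lysed in 0.1 M NaOH, and bound radioactivity was gamma counted.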

Rattus norvegicus [2] = organism: Rattus norvegicus; experiment: as §1; procedure, shortened: as §2
Rattus norvegicus [3] = experiment: Antihypertensive activity in rat spontaneous hypertensive model assessed as reduction in systolic blood pressure at 15 mg/kg, po up to 10 hrs; type: functional, organism-based; design: dose 15 mg/kg; conditions: Artery
Procedure, shortened: (§3)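 Male spontaneously hypertensive rats, randomized into groups of ten. Compound suspended in 0.5% sodium carboxymethyl cellulose and given orally once at 15 or 30 mg/kg. Negative controls received the same volume of vehicle, and valsartan and irbesartan at equal doses served as positive controls. Blood pressure (SBP, DBP) and heart rate were monitored over 0–10 h after dosing with a biological signal analysis system.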

Rattus norvegicus [4] = experiment: Antihypertensive activity in rat spontaneous hypertensive model assessed as reduction in systolic blood pressure at 30 mg/kg, po up to 10 hrs; type: functional, organism-based; design: dose 30 mg/kg; conditions: Artery; procedure, shortened: as §3
Rattus norvegicus [5] = experiment: Antihypertensive activity in rat spontaneous hypertensive model assessed as time of maximum effect on systolic blood pressure at 30 mg/kg, po; type: functional, Artery; procedure, shortened: as §3
Rattus norvegicus [6] = experiment: Antihypertensive activity in rat spontaneous hypertensive model assessed as reduction in diastolic blood pressure at 15 mg/kg, po up to 10 hrs; type: functional, organism-based; design: dose 15 mg/kg; conditions: Artery; procedure, shortened: as §3
Rattus norvegicus [7] = experiment: Antihypertensive activity in rat spontaneous hypertensive model assessed as reduction in diastolic blood pressure at 30 mg/kg, po up to 10 hrs; type: functional, organism-based; design: dose 30 mg/kg; conditions: Artery; procedure, shortened: as §3
Rattus norvegicus [8] = experiment: Antihypertensive activity in rat spontaneous hypertensive model assessed as time of maximum effect on diastolic blood pressure at 30 mg/kg, po; type: functional, Artery; procedure, shortened: as §3
Rattus norvegicus [9] = experiment: Toxicity in rat spontaneous hypertensive model assessed as effect on heart rate at 30 mg/kg, po; type: organism-based; design: dose 30 mg/kg, route oral; conditions: in vivo; procedure, shortened: as §3
Rattus norvegicus [10] = experiment: Toxicity in rat spontaneous hypertensive model assessed as effect on heart rate at 15 mg/kg, po; type: organism-based; design: dose 15 mg/kg, route oral; conditions: in vivo; procedure, shortened: as §3
Rattus norvegicus [11] = experiment: Acute toxicity in ICR rat assessed as hypokinetic beginning at 2236.1 mg/kg, administered intragastrically after 5 hrs; type: organism-based; design: dose 2236.1 mg/kg, route intragastric; conditions: in vivo, po
Procedure, shortened: (§4)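 Normal ICR rats, 6–8 weeks, weighed individually; single intragastric doses of 5000.0, 3823.6, 2924.0, 2236.1, 1710.0 or 1000.0 mg/kg. Survival checked daily for two weeks. Animals observed continuously for physical signs of toxicity (skin changes, mobility, aggressiveness, respiratory movements). Survivors dissected at the end and organs examined for pathological changes.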

Rattus norvegicus [12] = experiment: Acute toxicity in ICR rat assessed as hypokinetic beginning at 2924 mg/kg, administered intragastrically after 5 hrs; type: organism-based; design: dose 2924 mg/kg, route intragastric; conditions: in vivo, po; procedure, shortened: as §4
Rattus norvegicus [13] = experiment: Acute toxicity in ICR rat assessed as hypokinetic beginning at 3823.6 mg/kg, administered intragastrically after 5 hrs; type: organism-based; design: dose 3823.6 mg/kg, route intragastric; conditions: in vivo, po; procedure, shortened: as §4
Rattus norvegicus [14] = experiment: Acute toxicity in ICR rat assessed as hypokinetic beginning at 5000 mg/kg, administered intragastrically after 5 hrs; type: organism-based; design: dose 5000 mg/kg, route intragastric; conditions: in vivo, po; procedure, shortened: as §4
Rattus norvegicus [15] = experiment: Acute toxicity in ICR rat assessed as weight loss at 1000 mg/kg, administered intragastrically after 2 weeks; type: organism-based; design: dose 1000 mg/kg, route intragastric; conditions: in vivo, po, 336 h; procedure, shortened: as §4
Rattus norvegicus [16] = experiment: Acute toxicity in ICR rat assessed as weight loss at 1710 mg/kg, administered intragastrically after 2 weeks; type: organism-based; design: dose 1710 mg/kg, route intragastric; conditions: in vivo, po, 336 h; procedure, shortened: as §4
Rattus norvegicus [17] = experiment: Acute toxicity in ICR rat assessed as weight loss at 2236.1 mg/kg, administered intragastrically after 2 weeks; type: organism-based; design: dose 2236.1 mg/kg, route intragastric; conditions: in vivo, po, 336 h; procedure, shortened: as §4
Rattus norvegicus [18] = experiment: Acute toxicity in ICR rat assessed as weight loss at 2924 mg/kg, administered intragastrically after 2 weeks; type: organism-based; design: dose 2924 mg/kg, route intragastric; conditions: in vivo, po, 336 h; procedure, shortened: as §4
Rattus norvegicus [19] = experiment: Acute toxicity in ICR rat assessed as weight loss at 3823.6 mg/kg, administered intragastrically after 2 weeks; type: organism-based; design: dose 3823.6 mg/kg, route intragastric; conditions: in vivo, po, 336 h; procedure, shortened: as §4
Rattus norvegicus [20] = experiment: Acute toxicity in ICR rat assessed as weight loss at 5000 mg/kg, administered intragastrically after 2 weeks; type: organism-based; design: dose 5000 mg/kg, route intragastric; conditions: in vivo, po, 336 h; procedure, shortened: as §4
[21] = Acute toxicity in ICR rat assessed as mortality at 1000 mg/kg, administered intragastrically after 14 days relative to control; type: organism-based; design: dose 1000 mg/kg, route intragastric; conditions: in vivo, po, read-out: Activity; procedure, shortened: as §4
[22] = Acute toxicity in ICR rat assessed as mortality at 1710 mg/kg, administered intragastrically after 14 days relative to control; type: organism-based; design: dose 1710 mg/kg, route intragastric; conditions: in vivo, po, read-out: Activity; procedure, shortened: as §4
[23] = Acute toxicity in ICR rat assessed as mortality at 2236.1 mg/kg, administered intragastrically after 14 days relative to control; type: organism-based; design: dose 2236.1 mg/kg, route intragastric; conditions: in vivo, po, read-out: Activity; procedure, shortened: as §4
[24] = Acute toxicity in ICR rat assessed as mortality at 2924 mg/kg, administered intragastrically after 14 days relative to control; type: organism-based; design: dose 2924 mg/kg, route intragastric; conditions: in vivo, po, read-out: Activity; procedure, shortened: as §4
[25] = Acute toxicity in ICR rat assessed as mortality at 3823.6 mg/kg, administered intragastrically after 14 days relative to control; type: organism-based; design: dose 3823.6 mg/kg, route intragastric; conditions: in vivo, po, read-out: Activity; procedure, shortened: as §4
[26] = Acute toxicity in ICR rat assessed as mortality at 5000 mg/kg, administered intragastrically after 14 days relative to control; type: organism-based; design: dose 5000 mg/kg, route intragastric; conditions: in vivo, po, read-out: Activity; procedure, shortened: as §4
[27] = Acute toxicity in intragastrically dosed ICR rat; type: organism-based; conditions: in vivo, po
Procedure, shortened: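 ICR rats (6–8 weeks, individually weighed) dosed intragastrically at 1000.0–5000.0 mg/kg (six dose levels); daily survival over 14 days. LD50 with 95% confidence limits obtained by logistic regression (GLM) curve fitting of 14-day mortality data.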

Rattus norvegicus [28] = experiment: Acute toxicity in ICR rat assessed as hypokinetic beginning at 1000 mg/kg, administered intragastrically after 5 hrs; type: organism-based; design: dose 1000 mg/kg, route intragastric; conditions: in vivo, po; procedure, shortened: as §4
Rattus norvegicus [29] = experiment: Acute toxicity in ICR rat assessed as hypokinetic beginning at 1710 mg/kg, administered intragastrically after 5 hrs; type: organism-based; design: dose 1710 mg/kg, route intragastric; conditions: in vivo, po; procedure, shortened: as §4

Row | IC50 [1] [nM] | Ki [1] [nM] | inhibition (Rattus norvegicus [2]) | SMILES | Activity (Rattus norvegicus [3]) | Activity (Rattus norvegicus [4]) | Time (Rattus norvegicus [5]) [h] | Activity (Rattus norvegicus [6]) | Activity (Rattus norvegicus [7]) | Time (Rattus norvegicus [8]) [h] | Activity (Rattus norvegicus [9]) | Activity (Rattus norvegicus [10]) | also measured
1 | 36 | 24.3 | Dose-dependent effect | CCCC(=O)N(Cc1ccc(-c2ccccc2-c2nc(=O)o[nH]2)cc1)[C@@H](CC(C)C)C(=O)O | Active | Active | 3 | Active | Active | 3 | Non-toxic | Non-toxic | 
2 | 20.8 | 14.1 | Dose-dependent effect | CCCC(=O)N(Cc1ccc(-c2cc(F)ccc2-c2noc(=O)[nH]2)cc1)[C@H](C(=O)O)C(C)C |  | Active | 3 |  | Active | 3 | Non-toxic | Non-toxic | 
3 | 10.2 | 6.88 | Dose-dependent effect | CCCCC(=O)N(Cc1ccc(-c2ccccc2-c2nc(=O)o[nH]2)cc1)[C@@H](CC(C)C)C(=O)O | inactive | inactive |  | inactive | inactive |  | Non-toxic | Non-toxic | 
4 | 9.82 | 6.65 | Dose-dependent effect | CCCCC(=O)N(Cc1ccc(-c2ccccc2-c2nc(=O)o[nH]2)cc1)[C@H](C(=O)O)C(C)C | Active | Active | 3 | Active | Active | 3 | Non-toxic | Non-toxic | 
5 | 18 | 12.2 | Dose-dependent effect | CCCCC(=O)N(Cc1ccc(-c2ccccc2-c2nc(=O)o[nH]2)cc1)[C@@H](Cc1ccccc1)C(=O)O | inactive | inactive |  | inactive | inactive |  | Non-toxic | Non-toxic | 
6 | 1.6 | 1.03 | Dose-dependent effect | CCC(=O)N(Cc1ccc(-c2ccccc2-c2nc(=O)o[nH]2)cc1)[C@H](C(=O)O)C(C)C | Active | Active | 3 | Active | Active | 3 | Non-toxic | Non-toxic | 
7 | 26.5 | 17.9 | Dose-dependent effect | CCCC(=O)N(Cc1ccc(-c2ccccc2-c2nc(=O)o[nH]2)cc1)[C@@H](Cc1ccccc1)C(=O)O | inactive | inactive |  | inactive | inactive |  | Non-toxic | Non-toxic | 
8 |  |  |  | CCCCc1nc(Cl)c(CO)n1Cc1ccc(-c2ccccc2-c2nn[nH]n2)cc1 [LOSARTAN] |  |  |  |  |  |  |  |  | LD50 [27]: 2250 mg/kg
9 | 0.58 | 0.41 | Dose-dependent effect | CCCCC1=NC2(CCCC2)C(=O)N1Cc1ccc(-c2ccccc2-c2nnn[nH]2)cc1 [IRBESARTAN] | Active | Active | 3 | Active | Active | 3 | Non-toxic | Non-toxic | 

Row | SMILES | IC50 [1] [nM] | Ki [1] [nM] | inhibition (Rattus norvegicus [2]) | Activity (Rattus norvegicus [3]) | Activity (Rattus norvegicus [4]) | Time (Rattus norvegicus [5]) [h] | Activity (Rattus norvegicus [6]) | Activity (Rattus norvegicus [7]) | Time (Rattus norvegicus [8]) [h] | Activity (Rattus norvegicus [9]) | Activity (Rattus norvegicus [10]) | also measured
10 | CCCC(=O)N(Cc1ccc(-c2ccccc2-c2nc(=O)o[nH]2)cc1)[C@H](C(=O)O)C(C)C | 0.49 | 0.33 | Dose-dependent effect | Active | Active | 3 | Active | Active | 3 | Non-toxic | Non-toxic | Activity (Rattus norvegicus [11]): Toxic; Activity (Rattus norvegicus [12]): Toxic; Activity (Rattus norvegicus [13]): Toxic; Activity (Rattus norvegicus [14]): Toxic; Activity (Rattus norvegicus [15]): Non-toxic; Activity (Rattus norvegicus [16]): Non-toxic; Activity (Rattus norvegicus [17]): Non-toxic; Activity (Rattus norvegicus [18]): Non-toxic; Activity (Rattus norvegicus [19]): Non-toxic; Activity (Rattus norvegicus [20]): Non-toxic; mortality at 336 h [21]: 0%; mortality at 336 h [22]: 30%; mortality at 336 h [23]: 50%; mortality at 336 h [24]: 60%; mortality at 336 h [25]: 80%; mortality at 336 h [26]: 100%; LD50 [27]: 2320 mg/kg; Activity (Rattus norvegicus [28]): Non-toxic; Activity (Rattus norvegicus [29]): Toxic
11 | CCCCC(=O)N(Cc1ccc(-c2ccccc2-c2nnn[nH]2)cc1)[C@H](C(=O)O)C(C)C [VALSARTAN] | 2.64 | 2.22 | Dose-dependent effect | Active |  |  | Active |  |  | Non-toxic | Non-toxic | LD50 [27]: 308 mg/kg
